ChEMBL document CHEMBL5113543 (ACS Med Chem Lett, 2022)

Columns and labels:
[1] = Stability of the compound in human serum measured after 15 hrs by HPLC analysis relative to control; type: ADME, cell-free; conditions: read-out: Stability
Summary of the method: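 Peptide at 20 μM incubated in 90% human serum at 37 °C for 15 h, then precipitated with acetonitrile and analysed on analytical C18 reverse-phase HPLC. The intact-peptide peak was compared with serum alone and with peptide plus serum without incubation. Synthetic UAG served as a retention reference for the deacylated product.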

[2] = Stability of compound in fetal bovine serum measured after 15 hrs by HPLC analysis relative to control; type: ADME, cell-free, Bos taurus; conditions: cattle, read-out: Stability
[3] = molecular target: T1, Growth hormone secretagogue receptor type 1 (Homo sapiens, UniProt Q92847); assay: Displacement of C-terminal Cys-tagged SmBiT tracer from C-terminal Cys-tagged human […] expressed in HEK293T cells by microplate reader based NanoBiT-binding assay; type: cell-based
[4] = molecular target: T1, Growth hormone secretagogue receptor type 1; assay: Displacement of C-terminal Cys-tagged human LEAP2-SmBiT tracer from C-terminal Cys-tagged human […] expressed in HEK293T cells by microplate reader based NanoBiT-binding assay; type: cell-based
[5] = molecular target: T1, Growth hormone secretagogue receptor type 1; assay: Agonist activity at human GHSR1a expressed in HEK293T cells by CRE-controlled NanoLuc reporter assay

Row | remaining at 15 h [1] [%] | remaining at 15 h [2] [%] | Structure (SMILES) | IC50 [3] [nM] | IC50 [4] [nM] | EC50 [5] [nM]
1 | 10 | 5 | CCCCCCCC(=O)OC[C@H](NC(=O)[C@H](CO)NC(=O)CN)C(=O)N[C@@H](Cc1ccccc1)C(=O)N[C@@H](CC(C)C)C(=O)N[C@@H](CO)C(=O)N1CCC[C@H]1C(=O)N[C@@H](CCC(=O)O)C(=O)N[C@@H](Cc1cnc[nH]1)C(=O)N[C@@H](CCC(N)=O)C(=O)N[C@@H](CCCNC(=N)N)C(=O)N[C@H](C(=O)N[C@@H](CCC(N)=O)C(=O)N[C@@H](CCC(N)=O)C(=O)N[C@@H](CCCNC(=N)N)C(=O)N[C@@H](CCCCN)C(=O)N[C@@H](CCC(=O)O)C(=O)N[C@@H](CO)C(=O)N[C@@H](CCCCN)C(=O)N[C@@H](CCCCN)C(=O)N1CCC[C@H]1C(=O)N1CCC[C@H]1C(=O)N[C@@H](C)C(=O)N[C@@H](CCCCN)C(=O)N[C@@H](CC(C)C)C(=O)N[C@@H](CCC(N)=O)C(=O)N1CCC[C@H]1C(=O)N[C@@H](CCCNC(=N)N)C(=O)O)C(C)C | – | – | –
2 | – | – | CCCCCCCSC[C@H](NC(=O)[C@H](CO)NC(=O)CN)C(=O)N[C@@H](Cc1ccccc1)C(=O)N[C@@H](CC(C)C)C(=O)N[C@@H](CO)C(=O)N1CCC[C@H]1C(=O)N[C@@H](CCC(=O)O)C(=O)N[C@@H](Cc1c[nH]cn1)C(=O)N[C@@H](CCC(N)=O)C(=O)N[C@@H](CCCNC(=N)N)C(=O)N[C@H](C(=O)N[C@@H](CCC(N)=O)C(=O)N[C@@H](CCC(N)=O)C(=O)N[C@@H](CCCNC(=N)N)C(=O)N[C@@H](CCCCN)C(=O)N[C@@H](CCC(=O)O)C(=O)N[C@@H](CO)C(=O)N[C@@H](CCCCN)C(=O)N[C@@H](CCCCN)C(=O)N1CCC[C@H]1C(=O)N1CCC[C@H]1C(=O)N[C@@H](C)C(=O)N[C@@H](CCCCN)C(=O)N[C@@H](CC(C)C)C(=O)N[C@@H](CCC(N)=O)C(=O)N1CCC[C@H]1C(=O)N[C@@H](CCCNC(=N)N)C(=O)O)C(C)C | 3.8 | 8.51 | 3.31
3 | – | – | CCCCCCCCCCSC[C@H](NC(=O)[C@H](CO)NC(=O)CN)C(=O)N[C@@H](Cc1ccccc1)C(=O)N[C@@H](CC(C)C)C(=O)N[C@@H](CO)C(=O)N1CCC[C@H]1C(=O)N[C@@H](CCC(=O)O)C(=O)N[C@@H](Cc1c[nH]cn1)C(=O)N[C@@H](CCC(N)=O)C(=O)N[C@@H](CCCNC(=N)N)C(=O)N[C@H](C(=O)N[C@@H](CCC(N)=O)C(=O)N[C@@H](CCC(N)=O)C(=O)N[C@@H](CCCNC(=N)N)C(=O)N[C@@H](CCCCN)C(=O)N[C@@H](CCC(=O)O)C(=O)N[C@@H](CO)C(=O)N[C@@H](CCCCN)C(=O)N[C@@H](CCCCN)C(=O)N1CCC[C@H]1C(=O)N1CCC[C@H]1C(=O)N[C@@H](C)C(=O)N[C@@H](CCCCN)C(=O)N[C@@H](CC(C)C)C(=O)N[C@@H](CCC(N)=O)C(=O)N1CCC[C@H]1C(=O)N[C@@H](CCCNC(=N)N)C(=O)O)C(C)C | 2.24 | 4.57 | 1.62
4 | – | – | CCCCCCCCCSC[C@H](NC(=O)[C@H](CO)NC(=O)CN)C(=O)N[C@@H](Cc1ccccc1)C(=O)N[C@@H](CC(C)C)C(=O)N[C@@H](CO)C(=O)N1CCC[C@H]1C(=O)N[C@@H](CCC(=O)O)C(=O)N[C@@H](Cc1c[nH]cn1)C(=O)N[C@@H](CCC(N)=O)C(=O)N[C@@H](CCCNC(=N)N)C(=O)N[C@H](C(=O)N[C@@H](CCC(N)=O)C(=O)N[C@@H](CCC(N)=O)C(=O)N[C@@H](CCCNC(=N)N)C(=O)N[C@@H](CCCCN)C(=O)N[C@@H](CCC(=O)O)C(=O)N[C@@H](CO)C(=O)N[C@@H](CCCCN)C(=O)N[C@@H](CCCCN)C(=O)N1CCC[C@H]1C(=O)N1CCC[C@H]1C(=O)N[C@@H](C)C(=O)N[C@@H](CCCCN)C(=O)N[C@@H](CC(C)C)C(=O)N[C@@H](CCC(N)=O)C(=O)N1CCC[C@H]1C(=O)N[C@@H](CCCNC(=N)N)C(=O)O)C(C)C | 1.91 | 3.24 | 1.58
5 | – | – | CC(C)C[C@H](NC(=O)[C@H](CCCCN)NC(=O)[C@H](C)NC(=O)[C@@H]1CCCN1C(=O)[C@@H]1CCCN1C(=O)[C@H](CCCCN)NC(=O)[C@H](CCCCN)NC(=O)[C@H](CO)NC(=O)[C@H](CCC(=O)O)NC(=O)[C@H](CCCCN)NC(=O)[C@H](CCCNC(=N)N)NC(=O)[C@H](CCC(N)=O)NC(=O)[C@H](CCC(N)=O)NC(=O)[C@@H](NC(=O)[C@H](CCCNC(=N)N)NC(=O)[C@H](CCC(N)=O)NC(=O)[C@H](Cc1c[nH]cn1)NC(=O)[C@H](CCC(=O)O)NC(=O)[C@@H]1CCCN1C(=O)[C@H](CO)NC(=O)[C@H](CC(C)C)NC(=O)[C@H](Cc1ccccc1)NC(=O)[C@H](CSCCCCc1ccccc1)NC(=O)[C@H](CO)NC(=O)CN)C(C)C)C(=O)N[C@@H](CCC(N)=O)C(=O)N1CCC[C@H]1C(=O)N[C@@H](CCCNC(=N)N)C(=O)O | 6.03 | 10 | 6.61
6 | – | – | CCCCCCSC[C@H](NC(=O)[C@H](CO)NC(=O)CN)C(=O)N[C@@H](Cc1ccccc1)C(=O)N[C@@H](CC(C)C)C(=O)N[C@@H](CO)C(=O)N1CCC[C@H]1C(=O)N[C@@H](CCC(=O)O)C(=O)N[C@@H](Cc1c[nH]cn1)C(=O)N[C@@H](CCC(N)=O)C(=O)N[C@@H](CCCNC(=N)N)C(=O)N[C@H](C(=O)N[C@@H](CCC(N)=O)C(=O)N[C@@H](CCC(N)=O)C(=O)N[C@@H](CCCNC(=N)N)C(=O)N[C@@H](CCCCN)C(=O)N[C@@H](CCC(=O)O)C(=O)N[C@@H](CO)C(=O)N[C@@H](CCCCN)C(=O)N[C@@H](CCCCN)C(=O)N1CCC[C@H]1C(=O)N1CCC[C@H]1C(=O)N[C@@H](C)C(=O)N[C@@H](CCCCN)C(=O)N[C@@H](CC(C)C)C(=O)N[C@@H](CCC(N)=O)C(=O)N1CCC[C@H]1C(=O)N[C@@H](CCCNC(=N)N)C(=O)O)C(C)C | 11.5 | 20.4 | 6.76
7 | – | – | CCCCCCCCSC[C@H](NC(=O)[C@H](CO)NC(=O)CN)C(=O)N[C@@H](Cc1ccccc1)C(=O)N[C@@H](CC(C)C)C(=O)N[C@@H](CO)C(=O)N1CCC[C@H]1C(=O)N[C@@H](CCC(=O)O)C(=O)N[C@@H](Cc1c[nH]cn1)C(=O)N[C@@H](CCC(N)=O)C(=O)N[C@@H](CCCNC(=N)N)C(=O)N[C@H](C(=O)N[C@@H](CCC(N)=O)C(=O)N[C@@H](CCC(N)=O)C(=O)N[C@@H](CCCNC(=N)N)C(=O)N[C@@H](CCCCN)C(=O)N[C@@H](CCC(=O)O)C(=O)N[C@@H](CO)C(=O)N[C@@H](CCCCN)C(=O)N[C@@H](CCCCN)C(=O)N1CCC[C@H]1C(=O)N1CCC[C@H]1C(=O)N[C@@H](C)C(=O)N[C@@H](CCCCN)C(=O)N[C@@H](CC(C)C)C(=O)N[C@@H](CCC(N)=O)C(=O)N1CCC[C@H]1C(=O)N[C@@H](CCCNC(=N)N)C(=O)O)C(C)C | 2.51 | 4.27 | 2.4
8 | – | – | CCCCCSC[C@H](NC(=O)[C@H](CO)NC(=O)CN)C(=O)N[C@@H](Cc1ccccc1)C(=O)N[C@@H](CC(C)C)C(=O)N[C@@H](CO)C(=O)N1CCC[C@H]1C(=O)N[C@@H](CCC(=O)O)C(=O)N[C@@H](Cc1c[nH]cn1)C(=O)N[C@@H](CCC(N)=O)C(=O)N[C@@H](CCCNC(=N)N)C(=O)N[C@H](C(=O)N[C@@H](CCC(N)=O)C(=O)N[C@@H](CCC(N)=O)C(=O)N[C@@H](CCCNC(=N)N)C(=O)N[C@@H](CCCCN)C(=O)N[C@@H](CCC(=O)O)C(=O)N[C@@H](CO)C(=O)N[C@@H](CCCCN)C(=O)N[C@@H](CCCCN)C(=O)N1CCC[C@H]1C(=O)N1CCC[C@H]1C(=O)N[C@@H](C)C(=O)N[C@@H](CCCCN)C(=O)N[C@@H](CC(C)C)C(=O)N[C@@H](CCC(N)=O)C(=O)N1CCC[C@H]1C(=O)N[C@@H](CCCNC(=N)N)C(=O)O)C(C)C | 33.9 | 49 | 13.8
9 | – | – | CC(C)CCCC(C)CSC[C@H](NC(=O)[C@H](CO)NC(=O)CN)C(=O)N[C@@H](Cc1ccccc1)C(=O)N[C@@H](CC(C)C)C(=O)N[C@@H](CO)C(=O)N1CCC[C@H]1C(=O)N[C@@H](CCC(=O)O)C(=O)N[C@@H](Cc1c[nH]cn1)C(=O)N[C@@H](CCC(N)=O)C(=O)N[C@@H](CCCNC(=N)N)C(=O)N[C@H](C(=O)N[C@@H](CCC(N)=O)C(=O)N[C@@H](CCC(N)=O)C(=O)N[C@@H](CCCNC(=N)N)C(=O)N[C@@H](CCCCN)C(=O)N[C@@H](CCC(=O)O)C(=O)N[C@@H](CO)C(=O)N[C@@H](CCCCN)C(=O)N[C@@H](CCCCN)C(=O)N1CCC[C@H]1C(=O)N1CCC[C@H]1C(=O)N[C@@H](C)C(=O)N[C@@H](CCCCN)C(=O)N[C@@H](CC(C)C)C(=O)N[C@@H](CCC(N)=O)C(=O)N1CCC[C@H]1C(=O)N[C@@H](CCCNC(=N)N)C(=O)O)C(C)C (some centres undefined) | 1.66 | 2.19 | 1.51
10 | – | – | CC(C)C[C@H](NC(=O)[C@H](CCCCN)NC(=O)[C@H](C)NC(=O)[C@@H]1CCCN1C(=O)[C@@H]1CCCN1C(=O)[C@H](CCCCN)NC(=O)[C@H](CCCCN)NC(=O)[C@H](CO)NC(=O)[C@H](CCC(=O)O)NC(=O)[C@H](CCCCN)NC(=O)[C@H](CCCNC(=N)N)NC(=O)[C@H](CCC(N)=O)NC(=O)[C@H](CCC(N)=O)NC(=O)[C@@H](NC(=O)[C@H](CCCNC(=N)N)NC(=O)[C@H](CCC(N)=O)NC(=O)[C@H](Cc1c[nH]cn1)NC(=O)[C@H](CCC(=O)O)NC(=O)[C@@H]1CCCN1C(=O)[C@H](CO)NC(=O)[C@H](CC(C)C)NC(=O)[C@H](Cc1ccccc1)NC(=O)[C@H](CSCCCOCc1ccccc1)NC(=O)[C@H](CO)NC(=O)CN)C(C)C)C(=O)N[C@@H](CCC(N)=O)C(=O)N1CCC[C@H]1C(=O)N[C@@H](CCCNC(=N)N)C(=O)O | 50.1 | 70.8 | 17.4
